MPTP inh – permeability transition pore inhibition; 360,000 compounds, 1.4% hits; inhibition, % at 10 µM; isolated mouse mitochondria, Ca2+ swelling absorbance, 30 min; AID 602449;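 active = inhibition of 50% or more, scaled per plate between neutral and stimulator controls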
NR2E3 ag-1 – agonists of human NR2E3 nuclear receptor | AID 602229 | CHO-S Gal4-NCOR/VP16-NR2E3 two-hybrid, luciferase | inhibition of corepressor binding, % at 3.98 µM | 360,000 compounds, 0.35% hits | Q9Y5X4;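 active = inhibition above the mean of all tested compounds plus 3 SD, cut at about 70% in these data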;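 note: higher means lower luciferase signal from less NR2E3 corepressor binding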
Target sequence (Q9Y5X4 whole entry, looked up, the tested form may be a part): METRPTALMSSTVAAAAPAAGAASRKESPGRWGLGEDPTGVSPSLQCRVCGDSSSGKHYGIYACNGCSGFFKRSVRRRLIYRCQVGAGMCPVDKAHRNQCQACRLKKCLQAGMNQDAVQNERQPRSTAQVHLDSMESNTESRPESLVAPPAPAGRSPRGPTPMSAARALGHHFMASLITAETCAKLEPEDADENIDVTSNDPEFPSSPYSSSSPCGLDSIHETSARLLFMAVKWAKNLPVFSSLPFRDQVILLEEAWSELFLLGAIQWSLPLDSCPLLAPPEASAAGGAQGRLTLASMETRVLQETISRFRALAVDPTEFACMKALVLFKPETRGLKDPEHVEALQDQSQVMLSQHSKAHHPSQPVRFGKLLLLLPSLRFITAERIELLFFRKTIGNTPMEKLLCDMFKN
aDG glyco up – alpha-DG glycosylation activation. activation, % at 10 µM. 360,000 compounds, 0.22% hits. Pro5-aDG cells, alpha-DG glycosylation AlphaScreen (IIH6); 0% Pro5, 100% B10-LARGE cell signal;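 active = activation of at least 8% versus controls, or a plate z-score of at least 8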;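 note: Pro5 are CHO cells carrying HIG-tagged alpha-DG that lacks glycosylation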
697 NFkB inh – inhibitors of the PMA/ionomycin-induced NF-kB reporter in 697 B cells; 697 B-cell NF-kB luciferase reporter, 16 h; inhibition, % at 4 µM; 330,000 compounds, 0.33% hits; AID 435022; in the data active = inhibition above about 35%
Jurkat NFkB inh – inhibitors of the PMA/ionomycin-induced NF-kB reporter in Jurkat cells; PMA/ionomycin-induced NF-kB luciferase reporter, luminescence; inhibition, % at 4 µM; 330,000 compounds, 0.53% hits; AID 435003; in the data active = inhibition above about 50%
NR2E3 ag-2 – activates human photoreceptor nuclear receptor NR2E3. inhibition of corepressor binding, % at 4.78 µM. GST-NR2E3/biotin-RetCOR TR-FRET, 1536-well. 320,000 compounds, 0.12% hits. Q9Y5X4. AID 2300;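 active = percent inhibition above the cutoff of mean plus 3 SD of all tested compounds, set per screening campaign, cut at about 20% in these data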
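Test system: GST-NR2E3 and biotin-RetCOR proteins | Quantity: 1.35 nM GST-tagged NR2E3 final | Medium: Tris pH 7.5 | Also added: 7 nM biotin-RetCOR | Dosing: Compound at 4.8 µM, single dose | Timing: 5 h at 4 °C | Detection: Time-resolved FRET | Read-out basis: Percent inhibition | Benchmarks: Biotin wells as high control, 0.6% DMSO wells as low control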
MPTP counter – membrane potential counter-screen of mitochondrial pore inhibitors; shares compounds with MPTP inh; isolated mitochondria, Rhodamine 123 fluorescence; inhibition, % at 10 µM; 5,000 compounds, 78% hits; AID 624504; in the data active = inhibition above about 22%
MPTP abs DR – dose response confirmation of mitochondrial permeability transition pore inhibitors | shares compounds with MPTP inh | isolated mitochondria swelling, absorbance | IC50, µM | 780 compounds, 58% hits | AID 651561; in the data active = IC50 below about 20 µM
MPTP cs DR – counter-screen for mitochondrial permeability transition pore inhibitors, dose response. 780 compounds, 49% hits. isolated mitochondria counterscreen, fluorescence read-out. IC50, µM. shares compounds with MPTP inh. AID 651564; in the data active = IC50 below about 80 µM
Large screens that a line does not name were inactive (follow-up assays come after a bar, where shown). Rows were chosen to be rich in hits. Some 2.4% of all compounds tested hit in one or more screens of this group.

Cn1c(=O)oc2cc(S(=O)(=O)N3CCc4ccccc43)ccc21	none
CSc1ccccc1NC(=O)Nc1ccc(Cl)cc1	MPTP inh 92 | MPTP counter 75
COc1cccc(-c2nc(CS(=O)(=O)CC(=O)NCC(C)c3ccccc3)c(C)o2)c1 (stereo unspecified)	none
COc1cccc(C(O)c2ncc(-c3cccc4ccccc34)[nH]2)c1 (stereo unspecified)	none (no result: 697 NFkB inh, Jurkat NFkB inh, NR2E3 ag-2)
CN(C)c1ccc(CNc2ccc3c(c2)ncn3C)cc1	none (no result: MPTP inh, NR2E3 ag-1, aDG glyco up)
Cc1ccc(NC(=O)Nc2ccc(Cl)cc2)c(Br)c1	MPTP inh 102 | MPTP counter 92
Cc1ccc(/C=C/S(=O)(=O)NCC(=O)OCC(=O)NCc2ccccc2)cc1	none
O=C(Nc1ccc(Cl)c(Cl)c1)O/N=C/c1ccncc1	MPTP inh 104.0 | MPTP counter 78.4
CCOC(=O)Cc1csc(NC(=O)CCCC(=O)O)n1	none
CCCn1c(SCC(=O)Nc2nc3ccccc3s2)nc2c1c(=O)n(C)c(=O)n2C	MPTP inh 85 | MPTP counter inactive | MPTP abs DR 19 | MPTP cs DR 14
CC(C)(C)C(=O)NC(NC(=S)Nc1sc2c(c1C#N)CCCC2)C(Cl)(Cl)Cl (stereo unspecified)	MPTP inh 94.3 | MPTP counter 53.2
O=C(Nc1cccc([N+](=O)[O-])c1)NC1CCCCCCC1	MPTP inh 80.4 (no result: NR2E3 ag-2) | MPTP counter 95.0
CC(C)(C)N(NS(=O)(=O)c1ccc(F)cc1)c1ccccc1	none
Cc1cccc(NC(=O)c2cc(-c3cc(C)cc(C)c3O)n[nH]2)c1	none
Cc1cccc2sc(NC(=O)C3CCN(S(=O)(=O)c4cc([N+](=O)[O-])ccc4Cl)CC3)nc12	MPTP inh 100 | MPTP counter 75
Cn1c(=O)[nH]c(N)c(Br)c1=O	none (no result: 697 NFkB inh, Jurkat NFkB inh, NR2E3 ag-2)
O=C(/C=C/c1ccccc1)N1CCN(Cc2nc3ccccc3c(=O)[nH]2)CC1	none
Cc1cc(Br)ccc1NC(=S)Nc1cccc([N+](=O)[O-])c1	MPTP inh 96.7 | MPTP counter 90.8
Cc1ccc(OCC(=O)N2CCN(c3nnc(-c4ccc(C)cc4)c4ccccc34)CC2)cc1	MPTP inh 84 | MPTP counter 22
O=C(Nc1ccc(Br)cc1)Nc1ccccc1Cl	MPTP inh 78 | MPTP counter 103
CCOc1ccc(C(=O)Nc2cccc([N+](=O)[O-])c2)cc1Br	MPTP inh 79.6 | MPTP counter 68.8
O=c1cc(CSc2ccc(Cl)cc2)nc(-c2ccccc2)[nH]1	none
O=C(Nc1ccc(Cl)c(Cl)c1)C1=Cc2ccccc2OC1	MPTP inh 89 | MPTP counter 92
Cc1cc(C)nc(SCC(=O)N/N=C\C(Br)=C\c2ccccc2)n1	MPTP inh 71 | MPTP counter 66
NC(=S)N/N=C/c1ccc(-n2nncc2-c2ccc(Cl)cc2)cc1	none
CCC(C)c1ccc(C(C)NC(=S)NCc2ccc(F)cc2)cc1 (stereo unspecified)	MPTP inh 60.2 | MPTP counter 93.9
COCCNc1nc(NCCOc2ccccc2Cl)c2sc(-c3ccccc3)cc2n1	none (no result: 697 NFkB inh, Jurkat NFkB inh, NR2E3 ag-2)
CCCn1c(=O)[nH]c(=O)c2c1nc(-c1ccc(OC(F)F)c(OC)c1)n2CCOC	MPTP inh 80.4 | MPTP counter inactive | MPTP abs DR inactive | MPTP cs DR inactive
Cc1noc(C)c1-c1nc(CS(=O)(=O)c2ccccc2)no1	none
O=[N+]([O-])c1cc(Br)c(O)c(/C=N/Nc2nnnn2-c2cccc3ccccc23)c1	MPTP inh 56 | MPTP counter 34
O=C(O)CCc1nn2c3ccccc3n(CC(=O)O)c2nc1=O	none
Cc1nc2nc(C)n(CCN3CCOCC3)c(=O)c2c(-c2cccc([N+](=O)[O-])c2)c1C(=O)CCCCCCCCCCN1CCC(c2ccccc2)(c2ccccc2)CC1	MPTP inh 59.4 (no result: 697 NFkB inh, Jurkat NFkB inh, NR2E3 ag-2) | MPTP counter 107.2
COc1ccc(OC)c(CCNC(=O)CC2(CC3=NS(=O)(=O)c4ccccc4N3)CCCC2)c1	none
Cn1cc([N+](=O)[O-])c(C(=O)NCc2cc3cc(Cl)ccc3[nH]2)n1	none
O=c1[nH]c(CN2CCCCC2)nc2c1C1(CCCCC1)Cc1ccccc1-2	MPTP inh 77 | MPTP counter inactive | MPTP abs DR inactive | MPTP cs DR inactive
CCOC(=O)c1sc(NC(=O)CSC(=S)N2CCN(C)CC2)nc1C	none
COc1c2c(c(OC)c3ccccc13)[C@]1(OC2)O[C@H](CCO)C[C@H](O)[C@H]1O	none (no result: 697 NFkB inh, Jurkat NFkB inh, NR2E3 ag-2)
CCN(CC)CCNC(=O)Cn1cnc2sc(C)c(S(=O)(=O)N3CCC(C)CC3)c2c1=O	none
O=C1Cc2ccccc2Sc2cc(OCCCN3CCCCC3)ccc21	MPTP inh 71.1 | MPTP counter inactive | MPTP abs DR 9.86 | MPTP cs DR inactive
Fc1cccc2sc(Nc3nc4c(F)cccc4s3)nc12	MPTP inh 56.4 | MPTP counter 69.0
COc1ccc(NC(=O)c2sc(=O)n(Cc3ccc(SC)cc3)c2C)cc1OC	none (no result: 697 NFkB inh, Jurkat NFkB inh, NR2E3 ag-2)
Cc1ccc(C23CC4CC(CC(NC(=O)N5CCN(C)CC5)(C4)C2)C3)cc1	MPTP inh 71 | MPTP counter inactive | MPTP abs DR 16 | MPTP cs DR inactive
COc1ccc(OC)c(Nc2ncnc3sccc23)c1	none
CN(C)CCNC(=O)c1onc(CSc2ccncc2)c1C(=O)NCCN(C)C	none
Cc1ccc(C)c(NC(=O)CSc2nc3nc(-c4cccs4)cc(C(F)(F)F)c3c(=O)[nH]2)c1	MPTP inh 76.9 | MPTP counter 61.0
N=c1c2c(-c3ccccc3)c(-c3ccccc3)n(Cc3ccco3)c2ncn1CCCN1CCOCC1	MPTP inh 71 | MPTP counter inactive
O=C(Nc1ccccc1Cl)NN1CCCCCC1	none (no result: 697 NFkB inh, Jurkat NFkB inh, NR2E3 ag-2)
O=C(Nc1cc(S(=O)(=O)N2CCOCC2)ccc1OCC(F)(F)F)C1CCCC1	none (no result: 697 NFkB inh, Jurkat NFkB inh, NR2E3 ag-2)
O=C(Nc1cccc([N+](=O)[O-])c1)NN1CCCCCC1	MPTP inh 93.7 (no result: 697 NFkB inh, Jurkat NFkB inh, NR2E3 ag-2) | MPTP counter 81.7
O=C(CSCc1ccc(Cl)cc1)Nc1cc([N+](=O)[O-])ccc1O	MPTP inh 98.9 | MPTP counter 87.6
